# Measurements from different studies.
# Protocols differ between the studies behind these lines.
# TNK1: Non-receptor tyrosine-protein kinase TNK1 (TNK1, Homo sapiens, UniProt Q13470)
# HDAC6: Protein deacetylase HDAC6 (HDAC6, Homo sapiens, UniProt Q9UBN7)
Compound,target,test,conditions,endpoint,value
CCc1nn(C)c2nc(-c3ccc(C(=O)O)cc3)nc(NCc3ccc(F)cc3)c12,"3',5'-cyclic-AMP phosphodiesterase 4D (PDE4D, Homo sapiens, UniProt Q08499)","enzyme activity, inhibitor, radiometric",10 µM,inhibition,42.1%
Cc1cc(NC(=O)c2cccc(NC(=O)/C=C/CN(C)C)c2)ccc1Nc1nccc(-c2cccnc2)n1,TNK1,"binding, competition with immobilised ligand",1 µM,remaining binding,57%
COc1cc(-c2cncc3c2CN(C)Cc2cc(N4CCNCC4)ccc2-3)cc(OC)c1OC,"Death-associated protein kinase 1 (DAPK1, Homo sapiens, UniProt P53355)","enzyme activity, inhibitor",1 µM,remaining activity,101%
CNc1ncc2c(/C=C/C(=O)N3CCC(OC)CC3)nn(Cc3cccc(C(F)(F)F)c3)c2n1,"Dual specificity protein kinase TTK (TTK, Homo sapiens, UniProt P33981)","enzyme activity, inhibitor, radiometric",1 µM,remaining activity,105%
Cc1cc(OS(=O)(=O)Oc2ccc(C(C)(C)C)cc2)cc(C(=O)NO)c1,HDAC6,"enzyme activity, inhibitor, fluorescence",10 µM,inhibition,36%
C=CC(=O)N1CCC(COCC(=O)N2CCN(c3nc(-c4cnc(N)nc4C(F)F)nc(N4CCOC[C@@H]4C)n3)CC2)CC1,"Serine/threonine-protein kinase MAK (MAK, Homo sapiens, UniProt P20794)","binding, competition with immobilised ligand",1 µM,remaining binding,100%
Cc1cc(OS(=O)(=O)Oc2cccc(C(C)C)c2)cc(C(=O)NO)c1,HDAC6,"enzyme activity, inhibitor, fluorescence",10 µM,inhibition,58%
Cc1ncsc1-c1ccc(CNC(=O)[C@@H]2C[C@@H](O)CN2C(=O)[C@@H](NC(=O)CCCCCCCCNC(=O)CN2CCN(C(=O)c3ccc(Nc4nc(C5CC5)cn5c(-c6cn[nH]c6)cnc45)c(F)c3)CC2)C(C)(C)C)cc1,TNK1,"cell-free assay, competition with immobilised ligand",1 µM,inhibition,> 65%
Cc1c(OS(=O)(=O)Oc2ccc(Oc3ccccc3)cc2)cccc1C(=O)NO,HDAC6,"enzyme activity, inhibitor, fluorescence",10 µM,inhibition,27%
C=CC(=O)N1C[C@@H](n2nc(C#Cc3c(F)cc4c(ncn4C4CC4)c3F)c(C(N)=O)c2NC)C[C@@H]1COC,TNK1,"enzyme activity, inhibitor, mobility shift",1 µM,inhibition,89.5%
Cc1c(OS(=O)(=O)Oc2ccc(-n3ccnc3)cc2)cccc1C(=O)NO,HDAC6,"enzyme activity, inhibitor, fluorescence",10 µM,inhibition,46%
Cc1cc([C@@H](C)Nc2ccccc2C(=O)O)c2nc(N3CCC(F)(F)CC3)c(C#N)c(=O)n2c1,"Serine/threonine-protein kinase PAK 2 (PAK2, Homo sapiens, UniProt Q13177)","binding, competition with immobilised ligand",1 µM,remaining binding,100%
